Screening results deposited in PubChem BioAssay by several laboratories.
PMI activator – increases human mannose-6-phosphate isomerase activity; activation factor at 20 µM; 190,000 compounds, 0.005% hits; purified human PMI, coupled resazurin fluorescence, 20 min; hits give high values; 1 = vehicle control, 0 substrate-free wells; P34949; AID 1214;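 active = activation factor of 2 or more at 20 µM, relative to plate controls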
Target sequence (P34949 whole entry, looked up): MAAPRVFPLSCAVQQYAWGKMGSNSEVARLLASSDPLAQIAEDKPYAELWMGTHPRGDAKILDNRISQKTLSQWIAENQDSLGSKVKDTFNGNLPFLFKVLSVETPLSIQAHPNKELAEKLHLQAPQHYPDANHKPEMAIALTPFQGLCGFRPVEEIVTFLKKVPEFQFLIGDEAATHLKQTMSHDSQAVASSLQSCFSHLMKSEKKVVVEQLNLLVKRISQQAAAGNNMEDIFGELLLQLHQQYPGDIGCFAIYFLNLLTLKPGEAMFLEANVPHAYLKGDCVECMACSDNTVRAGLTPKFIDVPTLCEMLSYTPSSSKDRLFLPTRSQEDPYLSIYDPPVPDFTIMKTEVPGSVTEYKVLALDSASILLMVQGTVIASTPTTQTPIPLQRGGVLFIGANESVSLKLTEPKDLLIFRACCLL
HCT116 bCat-KO – beta-catenin-lacking colon tumor cell growth suppression | viability, % at 10 µM | 140,000 compounds, 1.5% hits | HCT116 beta-catenin knockout viability, CellTiter-Glo, 60 h; hits give low values | AID 818;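 active = viability at or under a set limit, the compound median less 4 SD, cut at about 6% in these data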
HCT116 PTEN-null – growth suppressors of cells with PTEN tumor suppressor deletion. HCT116 PTEN-null viability, CellTiter-Glo, 60 h; hits give low values. viability, % at 10 µM. 140,000 compounds, 1.2% hits. AID 827;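 active = viability at or below a set limit, 4 SD under the median of all tested compounds, cut at about 3.7% in these data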;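 also: PTEN knockout HCT116 line with beta catenin targeted HCT116 as companion control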
PMI act hi M6P – PMI (human) activation, high substrate | AID 1216 | activation factor at 20 µM | 190,000 compounds, 0.34% hits | coupled PMI enzyme assay, resazurin fluorescence, 20 min; hits give high values; 1 = untreated enzyme, 0 = substrate-free blank;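 active = activation factor of 2 or more at 20 µM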
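assay system = human phosphomannose isomerase with PGI, G6PDH, diaphorase coupling enzymes | quantity = 15 ng/mL PMI | incubation = enzyme reaction with compound 20 min at room temperature | medium = HEPES pH 7.4 buffer with MgCl2 and Tween-20 | compound dosing = one concentration, 20 µM, in 1% DMSO | measured by = Diaphorase-driven resazurin-to-resorufin fluorescence, excitation 544, emission 590 nm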
L major viab – Leishmania major promastigote growth inhibition; Leishmania major promastigotes, resazurin fluorescence viability; inhibition, % at 10 µM; 200,000 compounds, 9% hits; AID 1063; in the data active = inhibition above about 50%;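 also: promastigotes grown with compound for 44 hours at 28 °C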
Hits are given with their value; n = inactive; x = no result given. An excerpt weighted towards active compounds, which were near 9.6% of everything screened.

SMILES	PMI activator	HCT116 bCat-KO	HCT116 PTEN-null	PMI act hi M6P	L major viab
O=C(NCCO)/C(=C/c1cccc([N+](=O)[O-])c1)NC(=O)c1ccco1	n	x	x	n	n
COc1ccc(-c2csc(/C(C#N)=C\c3ccc(OC)c([N+](=O)[O-])c3)n2)cc1	n	n	n	n	91
O=C(Cn1cnc([N+](=O)[O-])n1)N/N=C/c1cc(Cl)ccc1O	n	x	x	n	100
COC(=O)C1CC(O)CN1C(=O)NC1CCCCC1 (stereo unspecified)	n	x	x	2.4	n
Cc1ccc(-c2noc(CNCCCN(C)C)n2)cc1	n	n	n	n	n
Cc1ccc(C(C)C)c(OCCNC(=S)Nc2cccc3ccccc23)c1	n	n	n	n	n
Oc1cccc2ccc[n+](CC(O)Cn3c4ccccc4c4ccccc43)c12 (stereo unspecified)	n	n	n	n	91
CN1C(=O)c2ccc(NC(=O)CCS(=O)(=O)c3ccccc3)cc2C1=O	n	x	x	n	n
C=C(C)Cn1c(C)cc(C)c(S(=O)(=O)c2cccc(C)c2)c1=O	n	x	x	n	96
CN(C)CCCNc1ncc(C(F)(F)F)cc1Cl	n	x	x	n	n
Cc1csc(NC(=O)Cc2nn(C)c(=O)c3ccccc23)n1	n	n	n	n	n
COc1ccc(C(C(=O)NC2CCCC2)N(C(=O)c2ccoc2C)c2cc(C)cc(C)c2)cc1 (stereo unspecified)	n	n	n	n	n
CC(=O)c1ccc(Nc2cc(C)nc3c(C)cc(C)cc23)cc1	n	x	x	n	100.2
O=S(=O)(c1ccccc1)c1nc(-c2cccs2)oc1NCC1CCCO1 (stereo unspecified)	n	n	n	n	85.6
CC1CN(CC(O)COc2ccccc2C(C)(C)C)CC(C)O1 (stereo unspecified)	n	n	n	n	92
CCOc1cc(CNCCSc2nnnn2C)cc(Br)c1OCc1ccc(F)cc1	n	n	n	n	50.3
O=S(=O)(/N=C(/Nc1ccccn1)c1ccccc1)c1ccccc1	n	n	n	n	n
CCC(CO)NCc1ccc(OC2CCCC2)cc1 (stereo unspecified)	n	n	n	n	86
CCOc1ccccc1Oc1c(C)oc2c(CN3CCN(C)CC3)c(O)ccc2c1=O	n	n	n	n	75
Cc1cc(NCc2ccc3c(c2)OCO3)n2nc(C)nc2n1	n	n	n	n	n
CCOCCCNCc1cccc(OC)c1	n	n	n	n	81.8
c1cc(Nc2cccc3nccnc23)c2nccnc2c1	n	x	x	n	n
O=C(COc1ccc2ccccc2c1)NNC(=O)Cc1ccccc1	n	n	n	n	n
O=C(O)c1ccccc1CSc1ccccn1	n	x	x	n	n
COc1ccc(NC(=O)C(OC)c2ccccc2)cc1Cl (stereo unspecified)	n	n	n	n	n
SMILES	PMI activator	HCT116 bCat-KO	HCT116 PTEN-null	PMI act hi M6P	L major viab
O=C(c1ccccc1)c1coc2c1C(=O)c1ccccc1C2=O	n	x	x	n	n
COc1ccc(C(C(=O)NC2CCCC2)N(C(=O)c2ccoc2C)c2ccc(C)c(C)c2)cc1 (stereo unspecified)	n	n	n	n	75
Cc1cc(OCC(=O)NCCO)cc(C)c1Cl	n	n	n	n	n
Cc1ccc(CN2CCN(/N=C\C=C\c3ccccc3)CC2)cc1	n	x	x	n	n
C=C(C)c1cccc(C(C)(C)NC(=O)Nc2cc(C)ccc2OC)c1	n	n	n	n	51.7
CN(C)CCNC(=O)c1cc2sc3ccccc3c2s1	n	x	x	n	83.9
Cc1c(C#N)c(SCC(N)=O)nc2c1CCCC2	n	n	n	n	n
CC1(C)COC2(OC1)C(=O)Nc1ccccc12	n	x	x	n	n
OCCC1CN(Cc2cccc3nccnc23)CCN1C1CCCC1 (stereo unspecified)	n	x	x	n	n
CCC(=O)N1CCc2cc(S(=O)(=O)NC(Cc3ccccc3)C(=O)NC3CCCCC3)ccc21 (stereo unspecified)	n	n	n	n	n
O=C1CC(N(CCc2ccccc2)C(=S)Nc2cc(Cl)ccc2Cl)C(=O)N1c1c(Cl)cccc1Cl (stereo unspecified)	n	n	n	n	99
CCOC(=O)c1cc(-c2ccccc2)n(CCC(=O)O)c1C	n	n	n	n	n
COc1ccc(C(=O)Nc2ccc(C)cc2C(=O)c2ccccc2)cc1	n	n	n	n	99
Cc1cccc(S(=O)(=O)N2CCC(CO)(Cc3ccccc3)CC2)c1	n	x	x	n	n
C=CCNC(=O)CN(c1cc(Cl)ccc1OC)S(=O)(=O)c1ccc(C)c([N+](=O)[O-])c1	n	x	x	n	n
Cc1ccc(-c2nn(-c3ccccc3)c3[nH]c(=O)c(CNCc4ccccc4)cc23)cc1	n	3.5	n	n	97
